Measured values from different studies.
Lines come from different studies, so protocols differ.
Cell line: HepG2
Observed: cell growth or viability

Nc1c(C(=O)N2CC(F)(F)C2)sc2ncccc12
IC50 (72 h): > 100 µM

COc1cc(NC(=N)CC(O)c2cc3c(F)cc(F)cc3c3cc(C(F)(F)F)ccc23)ccc1Br (centres unmarked)
IC50 (neutral red; 24 h): 15.3 µM

COc1ccc(-c2cc(C(F)(F)F)c3c(N)c(C(=O)N4CCCC4)sc3n2)cc1
IC50 (72 h): > 50 µM

Fc1ccc2c(-c3nc(Cc4ccccc4)cs3)nn(Cc3ccc(Cl)cc3Cl)c2c1
IC50 (48 h): 25.1 µM

CN[C@@H]1C[C@H]2O[C@@](C)([C@@H]1OC)n1c3ccccc3c3c4c(c5c6ccccc6n2c5c31)C(=O)NC4
IC50: 0.0383 µM

CC1=C(O)C(=O)C=C2C1=CC=C1[C@@]2(C)CC[C@@]2(C)[C@@H]3C[C@](C)(C(=O)O)CC[C@]3(C)CC[C@]12C
IC50 (CCK-8; 24 h): 2.53 µM

C#CCn1c(C(=O)/C=C/c2ccc(F)cc2)nc2ccccc21
IC50 (LDH; 48 h): 1.72 µM

N=C(CC(O)c1cc2c(F)cc(F)cc2c2cc(C(F)(F)F)ccc12)Nc1ccccc1I (centres unmarked)
IC50 (neutral red; 24 h): 160 µM

CC(C)=CCC[C@](C)(O)[C@H]1CC[C@]2(C)[C@@H]1[C@H](O)C[C@@H]1[C@@]3(C)CC[C@H](O)C(C)(C)[C@@H]3[C@@H](O[C@@H]3O[C@H](CO)[C@@H](O)[C@H](O)[C@H]3O)C[C@]12C
IC50 (CCK-8; 24 h): 32 µM

Nc1c(C(=O)Nc2cccnc2)sc2nc(-c3ccccc3)cc(C(F)(F)F)c12
IC50 (72 h): > 100 µM

N=C(CC(O)c1cc2c(F)cc(F)cc2c2cc(C(F)(F)F)ccc12)Nc1ccc(-c2ccc(F)cc2)cc1 (centres unmarked)
IC50 (neutral red; 24 h): 10.5 µM
